Assay results from ChEMBL document CHEMBL4229360, “Antimalarial agents against both sexual and asexual parasites stages: structure-activity relationships and biological studies of the Malaria Box compound 1-[5-(4-bromo-2-chlorophenyl)furan-2-yl]-N-[(piperidin-4-yl)methyl]methanamine (MMV019918) and analogues” (Eur J Med Chem, 2018).
pEC50, pIC50: −log10 of the molar value.

What was measured:
Plasmodium falciparum [1] = experiment: Antiplasmodial activity against chloroquine-resistant Plasmodium falciparum W2 after 72 hrs by lactate dehydrogenase assay; format: functional, organism-based; settings: W2, 72 h
Method in brief: (§1)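 Asynchronous blood-stage cultures at 1–1.5% parasitemia and 1% final hematocrit in human A+ RBCs, RPMI 1640 with 1% AlbuMax, hypoxanthine, HEPES and glutamine. Serial dilutions from DMSO stocks, final DMSO <1%. Incubated 72 h at 37 °C under 1% O₂/5% CO₂. IC50 is the mean of ≥3 experiments in duplicate.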

[2] = target: T1, Phosphoethanolamine N-methyltransferase (Plasmodium falciparum) (UniProt Q8IDQ9); experiment: Inhibition of plasmodium falciparum phosphoethanolamine N-methyltransferase expressed in Escherichia coli assessed as remaining enzyme activity at 100 uM using phosphoethanolamine as substrate and [methyl-14C] SAM by radiochemical assay
T1 sequence (whole entry): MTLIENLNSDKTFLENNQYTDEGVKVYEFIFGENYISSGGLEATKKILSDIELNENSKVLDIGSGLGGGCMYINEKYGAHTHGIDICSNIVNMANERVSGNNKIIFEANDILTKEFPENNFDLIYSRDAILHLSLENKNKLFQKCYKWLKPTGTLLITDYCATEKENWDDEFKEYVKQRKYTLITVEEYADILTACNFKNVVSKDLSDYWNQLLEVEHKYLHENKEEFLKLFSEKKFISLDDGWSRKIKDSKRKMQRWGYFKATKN
Method in brief: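 Recombinant PfPMT purified from E. coli, 2 μg per 100 μL reaction. Buffer 0.1 M HEPES-KOH pH 8.0, 2 mM Na2EDTA, 10% glycerol, 5% DMSO, with 30 μM SAM (100 nCi [methyl-14C]SAM) and 55 μM phosphoethanolamine; radiochemical read-out.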

Plasmodium falciparum [3] = experiment: Antiplasmodial activity against chloroquine-sensitive Plasmodium falciparum D10 after 72 hrs by lactate dehydrogenase assay; format: functional, organism-based; settings: D10, 72 h; method in brief: as §1
Plasmodium falciparum [4] = experiment: Gametocytocidal activity against Plasmodium falciparum 3D7 elo1-pfs16-CBG99 late-stage (4 to 5) gametocytes assessed as inhibition of parasite viability after 72 hrs by luciferase reporter assay; format: functional, organism-based; settings: 3D7 elo1-pfs16-CBG99, 72 h
Method in brief: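 Transgenic 3D7elo1-pfs16-CBG99 gametocytes express CBG99 luciferase from the pfs16 promoter. Stage IV–V gametocytes (Giemsa-checked) were exposed at day 8–10 after NAG addition to serial dilutions in complete medium for 72 h. Samples at 2% haematocrit were then mixed 1:1 with D-luciferin (1 mM, pH 5.5 citrate) for 10 min and luminescence was read. IC50 came from non-linear regression, mean of ≥3 experiments in duplicate.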

[5] = Cardiotoxicity in Langendorff perfused Wistar rat heart assessed as QTc interval time at 1 uM by electrocardiography (reference value: 76.45 to 80.07 milliseconds); format: toxicity, tissue-based
[6] = Cardiotoxicity in Langendorff perfused Wistar rat heart assessed as PQ interval time at 10 uM by electrocardiography (reference value: 41.13 to 42.63 milliseconds); format: toxicity, tissue-based
Plasmodium falciparum [7] = experiment: Antiplasmodial activity against gametocytes of Plasmodium falciparum NF54 infected in Anopheles stephensi mosquitoes after 24 hrs by standard membrane feeding assay; format: functional, organism-based; settings: NF54, 24 h
[8] = Cardiotoxicity in Langendorff perfused Wistar rat heart assessed as PQ interval time at 1 uM by electrocardiography (reference value: 41.13 to 42.63 milliseconds); format: toxicity, tissue-based
[9] = Cardiotoxicity in Langendorff perfused Wistar rat heart assessed as frequency of heart rate at 10 uM by electrocardiography (reference value: 247.05 to 275.90 bpm); format: toxicity, tissue-based
[10] = Cardiotoxicity in Langendorff perfused Wistar rat heart assessed as QRS interval time at 3 uM by electrocardiography (reference value: 13.31 to 14.35 milliseconds); format: toxicity, tissue-based
[11] = Cardiotoxicity in Langendorff perfused Wistar rat heart assessed as frequency of heart rate at 3 uM by electrocardiography (reference value: 247.05 to 275.90 bpm); format: toxicity, tissue-based
[12] = Cardiotoxicity in Langendorff perfused Wistar rat heart assessed as cycle length interval time at 0.1 uM by electrocardiography (reference value: 217.15 to 242.23 milliseconds); format: toxicity, tissue-based
[13] = Cardiotoxicity in Langendorff perfused Wistar rat heart assessed as cycle length interval time at 3 uM by electrocardiography (reference value: 217.15 to 242.23 milliseconds); format: toxicity, tissue-based
[14] = Cardiotoxicity in Langendorff perfused Wistar rat heart assessed as reduction of left ventricular pressure; format: toxicity, tissue-based
[15] = Cardiotoxicity in Langendorff perfused Wistar rat heart assessed as frequency of heart rate at 1 uM by electrocardiography (reference value: 247.05 to 275.90 bpm); format: toxicity, tissue-based
[16] = Cardiotoxicity in Langendorff perfused Wistar rat heart assessed as QTc interval time at 10 uM by electrocardiography (reference value: 76.45 to 80.07 milliseconds); format: toxicity, tissue-based
Plasmodium falciparum [17] = experiment: Antiplasmodial activity against Plasmodium falciparum asexual stage forms; format: functional, organism-based
CaV1.2 channel = CaV1.2 channel (Rattus norvegicus, UniProt P22002); experiment: Inhibition of CaV1.2 channel in rat tail artery myocytes assessed as reduction in Ba2+ current at 10 uM at -50 mV holding potential by whole-cell patch-clamp assay; format: cell-based
Method in brief: (§2)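 Freshly isolated rat tail artery smooth muscle cells (collagenase digestion), whole-cell patch clamp at 20–22 °C. External solution: 5 mM Ba2+, 30 mM TEA; Cs+-based internal solution, pH 7.4. Currents from 250-ms pulses to 0 mV from Vh −50 mV at 0.067 Hz, after 7–10 min stabilisation. Leak corrected with 10 μM nifedipine. Peak current as % of control; n = 3–6 cells from ≥3 animals.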

[18] = Cardiotoxicity in Langendorff perfused Wistar rat heart assessed as QTc interval time at 3 uM by electrocardiography (reference value: 76.45 to 80.07 milliseconds); format: toxicity, tissue-based
[19] = target: Voltage-dependent L-type calcium channel subunit alpha-1C (Rattus norvegicus, UniProt P22002); experiment: Inhibition of CaV1.2 channel in rat tail artery myocytes assessed as reduction in Ba2+ current at -50 mV holding potential by whole-cell patch-clamp assay; format: cell-based; settings: rat; method in brief: as §2
[20] = Cardiotoxicity in Langendorff perfused Wistar rat heart assessed as frequency of heart rate at 0.1 uM by electrocardiography (reference value: 247.05 to 275.90 bpm); format: toxicity, tissue-based
hERG (KCNH2) = hERG (KCNH2) (Homo sapiens, UniProt Q12809); experiment: Inhibition of human ERG at 50 uM
[21] = Cardiotoxicity in Langendorff perfused Wistar rat heart assessed as QTc interval time at 0.1 uM by electrocardiography (reference value: 76.45 to 80.07 milliseconds); format: toxicity, tissue-based
[22] = Cardiotoxicity in Langendorff perfused Wistar rat heart assessed as cycle length interval time at 1 uM by electrocardiography (reference value: 217.15 to 242.23 milliseconds); format: toxicity, tissue-based
[23] = Cardiotoxicity in Langendorff perfused Wistar rat heart assessed as QRS interval time at 10 uM by electrocardiography (reference value: 13.31 to 14.35 milliseconds); format: toxicity, tissue-based
[24] = Cardiotoxicity in Langendorff perfused Wistar rat heart assessed as PQ interval time at 0.1 uM by electrocardiography (reference value: 41.13 to 42.63 milliseconds); format: toxicity, tissue-based
Plasmodium falciparum [25] = experiment: Gametocytocidal activity against Plasmodium falciparum late stage gametocytes; format: functional, organism-based
Plasmodium falciparum [26] = experiment: Antiplasmodial activity against Plasmodium falciparum sexual stage forms; format: functional, organism-based
[27] = Cardiotoxicity in Langendorff perfused Wistar rat heart assessed as coronary perfusion pressure at 0.1 to 10 uM; format: toxicity, tissue-based
[28] = Cardiotoxicity in Langendorff perfused Wistar rat heart assessed as PQ interval time at 3 uM by electrocardiography (reference value: 41.13 to 42.63 milliseconds); format: toxicity, tissue-based
[29] = Cardiotoxicity in Langendorff perfused Wistar rat heart assessed as cycle length interval time at 10 uM by electrocardiography (reference value: 217.15 to 242.23 milliseconds); format: toxicity, tissue-based
[30] = Cardiotoxicity in Langendorff perfused Wistar rat heart assessed as QRS interval time at 0.1 uM by electrocardiography (reference value: 13.31 to 14.35 milliseconds); format: toxicity, tissue-based
[31] = Cardiotoxicity in Langendorff perfused Wistar rat heart assessed as QRS interval time at 1 uM by electrocardiography (reference value: 13.31 to 14.35 milliseconds); format: toxicity, tissue-based
Plasmodium falciparum [32] = experiment: Gametocytocidal activity against Plasmodium falciparum NF54 HGL gametocytes assessed as inhibition of parasite viability after 72 hrs by ONE-Glo reagent based luminescence assay; format: functional, organism-based
Method in brief: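 NF54 gametocytes raised in 5% haematocrit RPMI1640/10% human serum, with 50 mM NAG on days 4–9. Mainly stage IV gametocytes isolated on day 11 by Percoll gradient and seeded at 5000 cells/well, final DMSO 0.1%. Incubated 72 h at 37 °C, 3% O2, 4% CO2; viability by ONE-Glo luminescence.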

Plasmodium falciparum [33] = experiment: Antiplasmodial activity against asexual blood stage Plasmodium falciparum NF54 after 72 hrs by SYBR green-based fluorometric analysis; format: functional, organism-based; settings: NF54, 72 h
Method in brief: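 Asexual NF54 seeded at 0.83% parasitaemia, 1.5% haematocrit, in RPMI1640 with 10% human serum. Serial dilutions, final DMSO 0.1%. Incubated 72 h at 37 °C under 3% O2, 4% CO2, then read by SYBR Green fluorescence.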

[34] = Cytotoxicity against mouse NIH/3T3 cells after 24 hrs by neutral red uptake assay; format: cell-based, NIH3T3; settings: read-out: TC50
Method in brief: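 NIH3T3 cells exposed for 24 h; viability by neutral red uptake. Mean of three experiments, six replicates each.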

CaV1.2 channel, sequence (P22002 whole entry): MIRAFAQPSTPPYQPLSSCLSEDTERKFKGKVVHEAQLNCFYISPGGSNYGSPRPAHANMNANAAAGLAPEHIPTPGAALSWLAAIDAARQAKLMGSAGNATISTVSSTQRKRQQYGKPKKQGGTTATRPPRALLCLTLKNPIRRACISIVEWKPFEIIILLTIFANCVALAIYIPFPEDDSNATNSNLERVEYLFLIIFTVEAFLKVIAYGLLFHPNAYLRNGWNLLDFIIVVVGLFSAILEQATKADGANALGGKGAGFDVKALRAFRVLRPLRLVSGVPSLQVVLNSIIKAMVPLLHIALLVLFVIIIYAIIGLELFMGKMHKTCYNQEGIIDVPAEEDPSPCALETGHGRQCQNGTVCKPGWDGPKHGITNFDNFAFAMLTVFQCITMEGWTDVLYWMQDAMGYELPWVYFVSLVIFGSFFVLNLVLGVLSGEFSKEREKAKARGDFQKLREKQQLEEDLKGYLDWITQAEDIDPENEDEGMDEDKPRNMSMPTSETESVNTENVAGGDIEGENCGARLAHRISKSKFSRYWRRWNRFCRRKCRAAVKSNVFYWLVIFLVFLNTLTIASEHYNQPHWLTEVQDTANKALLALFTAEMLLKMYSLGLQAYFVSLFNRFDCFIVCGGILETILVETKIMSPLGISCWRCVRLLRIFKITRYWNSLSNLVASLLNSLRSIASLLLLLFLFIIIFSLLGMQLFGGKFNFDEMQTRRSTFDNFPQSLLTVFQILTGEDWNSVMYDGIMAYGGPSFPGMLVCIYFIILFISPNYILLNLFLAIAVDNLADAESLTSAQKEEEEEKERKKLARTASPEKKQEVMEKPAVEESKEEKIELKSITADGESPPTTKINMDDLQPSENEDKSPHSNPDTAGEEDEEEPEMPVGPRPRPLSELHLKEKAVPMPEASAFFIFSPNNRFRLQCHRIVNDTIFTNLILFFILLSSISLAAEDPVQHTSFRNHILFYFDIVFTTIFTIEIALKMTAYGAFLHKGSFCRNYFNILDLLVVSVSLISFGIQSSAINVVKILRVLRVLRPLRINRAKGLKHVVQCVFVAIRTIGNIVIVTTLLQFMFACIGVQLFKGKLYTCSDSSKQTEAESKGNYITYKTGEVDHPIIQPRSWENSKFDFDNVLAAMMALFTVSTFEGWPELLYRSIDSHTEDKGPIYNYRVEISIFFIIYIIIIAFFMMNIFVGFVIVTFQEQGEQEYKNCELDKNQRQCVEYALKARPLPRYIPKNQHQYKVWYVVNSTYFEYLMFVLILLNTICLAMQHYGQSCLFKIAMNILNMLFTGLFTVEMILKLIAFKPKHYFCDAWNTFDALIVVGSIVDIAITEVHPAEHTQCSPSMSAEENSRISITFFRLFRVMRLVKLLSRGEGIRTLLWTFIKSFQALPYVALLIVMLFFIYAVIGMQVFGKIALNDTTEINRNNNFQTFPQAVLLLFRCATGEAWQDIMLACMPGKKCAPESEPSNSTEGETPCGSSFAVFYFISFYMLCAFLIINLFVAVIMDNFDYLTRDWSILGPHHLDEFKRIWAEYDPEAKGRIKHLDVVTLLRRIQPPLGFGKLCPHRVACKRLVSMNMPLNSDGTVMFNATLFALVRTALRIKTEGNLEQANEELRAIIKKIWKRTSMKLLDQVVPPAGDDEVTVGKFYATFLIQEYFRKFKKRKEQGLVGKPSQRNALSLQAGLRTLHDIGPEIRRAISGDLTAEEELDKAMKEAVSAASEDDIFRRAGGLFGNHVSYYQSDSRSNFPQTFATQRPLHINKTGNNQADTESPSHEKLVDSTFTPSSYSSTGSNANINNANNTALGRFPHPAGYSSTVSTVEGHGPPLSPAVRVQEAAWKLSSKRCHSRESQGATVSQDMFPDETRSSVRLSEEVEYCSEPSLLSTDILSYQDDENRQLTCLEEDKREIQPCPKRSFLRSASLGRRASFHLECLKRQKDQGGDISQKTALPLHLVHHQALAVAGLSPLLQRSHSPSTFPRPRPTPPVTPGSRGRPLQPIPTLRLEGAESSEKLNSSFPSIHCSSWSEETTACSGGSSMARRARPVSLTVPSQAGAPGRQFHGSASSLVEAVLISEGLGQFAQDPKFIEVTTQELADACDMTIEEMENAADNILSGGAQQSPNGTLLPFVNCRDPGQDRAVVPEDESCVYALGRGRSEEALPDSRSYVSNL
Voltage-dependent L-type calcium channel subunit alpha-1C, sequence (P22002 whole entry, the tested form may be a part): as the sequence (P22002 whole entry) above
hERG (KCNH2), sequence (Q12809 whole entry, the tested form may be a part): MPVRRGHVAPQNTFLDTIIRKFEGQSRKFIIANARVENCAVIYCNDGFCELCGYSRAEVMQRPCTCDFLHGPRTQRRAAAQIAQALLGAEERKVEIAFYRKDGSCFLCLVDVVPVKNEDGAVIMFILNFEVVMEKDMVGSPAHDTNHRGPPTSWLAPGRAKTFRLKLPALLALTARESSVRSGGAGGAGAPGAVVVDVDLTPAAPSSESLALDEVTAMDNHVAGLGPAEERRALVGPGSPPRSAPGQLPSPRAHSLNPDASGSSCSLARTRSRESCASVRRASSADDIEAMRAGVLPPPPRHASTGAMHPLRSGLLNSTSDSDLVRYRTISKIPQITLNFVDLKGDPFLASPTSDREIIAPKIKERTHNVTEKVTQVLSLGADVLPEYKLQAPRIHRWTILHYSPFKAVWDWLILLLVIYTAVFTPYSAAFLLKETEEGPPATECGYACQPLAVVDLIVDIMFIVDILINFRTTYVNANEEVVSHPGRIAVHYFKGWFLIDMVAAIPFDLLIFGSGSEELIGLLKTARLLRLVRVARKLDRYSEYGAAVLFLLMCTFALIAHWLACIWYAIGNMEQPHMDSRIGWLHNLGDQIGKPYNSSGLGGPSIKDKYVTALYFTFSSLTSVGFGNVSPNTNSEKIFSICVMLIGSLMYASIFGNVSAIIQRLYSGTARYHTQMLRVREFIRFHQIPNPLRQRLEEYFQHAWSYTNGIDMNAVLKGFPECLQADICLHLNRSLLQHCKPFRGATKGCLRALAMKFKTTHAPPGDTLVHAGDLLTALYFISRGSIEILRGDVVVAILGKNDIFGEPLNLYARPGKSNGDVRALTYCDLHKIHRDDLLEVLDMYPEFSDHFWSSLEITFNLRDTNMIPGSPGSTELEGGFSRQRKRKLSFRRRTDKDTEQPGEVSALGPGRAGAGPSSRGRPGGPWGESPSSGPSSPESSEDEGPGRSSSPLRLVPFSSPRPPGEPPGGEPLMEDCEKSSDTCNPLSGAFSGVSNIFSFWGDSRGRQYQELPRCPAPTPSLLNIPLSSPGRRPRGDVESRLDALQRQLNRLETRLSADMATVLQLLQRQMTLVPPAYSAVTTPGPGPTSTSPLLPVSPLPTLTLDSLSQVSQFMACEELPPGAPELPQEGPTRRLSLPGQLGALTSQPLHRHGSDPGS

## N#Cc1ccc(-c2ccc(CNCC3CCNCC3)o2)cc1
Plasmodium falciparum [1]
  pIC50: 5.20
[2]
  Activity: 73.2%
Plasmodium falciparum [3]
  pIC50: 5.96
Plasmodium falciparum [4]
  pIC50: 4.74

## Clc1cc(Br)ccc1-c1ccc(CNCC2CCNCC2)o1
[5]
  Time: 80.93 ms
[6]
  Time: 67.5 ms
Plasmodium falciparum [1]
  pIC50: 5.64
Plasmodium falciparum [7]
  pEC50: 7.15
[8]
  Time: 42.5 ms
[9]
  Activity: 222.74 bpm
[10]
  Time: 17.46 ms
[11]
  Activity: 257.71 bpm
[12]
  Time: 235.08 ms
[13]
  Time: 233.9 ms
[14]
  Activity: Dose-dependent effect
[15]
  Activity: 258.35 bpm
[16]
  Time: 80.99 ms
Plasmodium falciparum [17]
  pIC50: > 6.00
CaV1.2 channel
  inhibition at 10 µM: 57%
[18]
  Time: 82.1 ms
[19]
  inhibition (INH): Dose-dependent effect
[20]
  Activity: 256.15 bpm
hERG (KCNH2)
  inhibition at 50 µM: 83%
[2]
  Activity: 92%
[21]
  Time: 81.51 ms
[22]
  Time: 232.48 ms
[23]
  Time: 23.75 ms
[24]
  Time: 42.29 ms
Plasmodium falciparum [3]
  pIC50: 6.11
Plasmodium falciparum [4]
  pIC50: 5.92
Plasmodium falciparum [25]
  pIC50: > 6.00
Plasmodium falciparum [26]
  pIC50: > 6.00
[27]
  Activity: Non-Toxic
[28]
  Time: 47.9 ms
[29]
  Time: 272.57 ms
[30]
  Time: 14.25 ms
[31]
  Time: 15.8 ms

## Clc1ccc(-c2ccc(CNCC3CCNCC3)s2)c(Br)c1
Plasmodium falciparum [1]
  pIC50: 5.85
Plasmodium falciparum [32]
  pIC50: 7.55
Plasmodium falciparum [33]
  pIC50: 6.38
[34]
  CC50 at 24 h: < 5000 nM
Plasmodium falciparum [3]
  pIC50: 6.28
Plasmodium falciparum [4]
  pIC50: 6.08

## c1ccc(-c2ccc(CNCC3CCNCC3)o2)cc1
Plasmodium falciparum [1]
  pIC50: 5.04
Plasmodium falciparum [3]
  pIC50: 5.46
Plasmodium falciparum [4]
  pIC50: 5.07

## Clc1ccc(-c2nnc(CNCC3CCNCC3)[nH]2)cc1
Plasmodium falciparum [1]
  pIC50: < 4.89
Plasmodium falciparum [3]
  pIC50: < 4.89
Plasmodium falciparum [4]
  pIC50: < 4.89

## Clc1cc(-c2ccccc2)ccc1-c1ccc(CNCC2CCNCC2)o1
Plasmodium falciparum [1]
  pIC50: 5.52
[34]
  CC50 at 24 h: 5000 nM
Plasmodium falciparum [3]
  pIC50: 6.00
Plasmodium falciparum [4]
  pIC50: 5.85

## Clc1ccc(-c2nnc(CNCC3CCNCC3)o2)c(Br)c1
Plasmodium falciparum [1]
  pIC50: 5.10
Plasmodium falciparum [3]
  pIC50: < 4.89
Plasmodium falciparum [4]
  pIC50: < 4.59

## Clc1ccccc1-c1ccc(CNCC2CCNCC2)o1
Plasmodium falciparum [1]
  pIC50: 5.37
Plasmodium falciparum [3]
  pIC50: 5.68
Plasmodium falciparum [4]
  pIC50: 5.23

## CN(C)c1ccc2nc3ccc(N(C)C)cc3[s+]c2c1 [METHYLENE BLUE ANHYDROUS]
Plasmodium falciparum [4]
  pIC50: 7.52

## FC(F)(F)c1ccc(-c2ccc(CNCC3CCNCC3)o2)cc1
Plasmodium falciparum [1]
  pIC50: 5.82
[34]
  CC50 at 24 h: 50000 nM
Plasmodium falciparum [3]
  pIC50: 6.39
Plasmodium falciparum [4]
  pIC50: 5.72
